Experimental data: ChEMBL document CHEMBL4382263, “Spirostaphylotrichin X from a Marine-Derived Fungus as an Anti-influenza Agent Targeting RNA Polymerase PB2” (J Nat Prod, 2018)
Active and inactive are the calls of the source. The rule behind the calls is not given here.

System: Influenza A virus
Test: Antiviral activity against Influenza A virus H5N1 pseudovirus harboring IAV (A/Thailand/Kan353/2004(H5N1))-HA/IAV (A/Thailand/Kan353/2004(H5N1))-NA/HIV core plasmids infected in MDCK cells assessed as pseudovirus neutralization incubated for 30 mins with virus followed by viral infection and measured after 48 hrs by luciferase reporter gene assay
Format: functional, organism-based
Outline: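 Pseudovirus incubated with varying compound concentrations for 30 min at 37 °C, then added to MDCK cells for 48 h. Lysates read for luciferase activity; VSV-G pseudovirus run as control.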

## CC/C=C1/C=CC(=O)[C@@H](O)[C@]12C(=O)N(OC)[C@@](C)(OC)[C@@H]2O
  Activity: inactive
